Tests used:
HFF [1] = assay: Selectivity index, CC50 in HFF cell/ EC50 against vaccinia virus; format: functional
Outline: (§1)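 Selectivity index is the ratio of CC50 (HFF neutral red uptake) to EC50 from the matching plaque reduction assay.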

Murid betaherpesvirus 1 = assay: Antiviral activity against MCMV Smith replication; format: functional, organism-based; conditions: Murid betaherpesvirus 1, Smith
Outline: (§2)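 Plaque reduction used HCMV AD-169 in HFF cells (plated 2 days ahead) or MCMV Smith in MEF cells (plated 1 day ahead), at 20-30 PFU/well in triplicate with 1 h adsorption. Infected cells were then given MEM (2% FBS) with compound diluted 1:5 from 100 µM. Plates ran 7 days (MCMV) or 8 days (HCMV) at 37 °C, followed by 6 h neutral red staining. EC50 is the concentration giving 50% plaque reduction.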

HFF [2] = assay: Cytotoxicity against HFF cell; format: functional; conditions: Homo sapiens
HFF [3] = assay: Selectivity index, CC50 in HFF cell/ EC50 against HCMV; format: functional; outline: as §1
HFF [4] = assay: Selectivity index, CC50 in HFF cell/ EC50 against cowpox virus; format: functional; outline: as §1
Human betaherpesvirus 5 = assay: Antiviral activity against HCMV AD-169 replication; format: functional, organism-based; conditions: Human betaherpesvirus 5, AD-169; outline: as §2
HFF [5] = assay: Selectivity index, CC50 in HFF cell/ EC50 against MCMV; format: functional; outline: as §1
Cowpox virus = assay: Antiviral activity against Cowpox virus Brighton replication in HFF cells; format: functional, organism-based
Vaccinia virus = assay: Antiviral activity against Vaccinia virus Copenhagen replication in HFF cells; format: functional, organism-based; conditions: Orthopoxvirus vaccinia

**Q.** Which results are given for `CCCCCCCC/C=C\CCCCCCCCOCCOP(=O)([O-])CO[C@H](CO)Cn1cnc2c(N)ncnc21.[Na+]`?
**A.** Selectivity index (HFF [1]): 2100; EC50 (Murid betaherpesvirus 1): 40 nM; CC50 (HFF [2]): 6300 nM; Selectivity index (HFF [3]): 2100; Selectivity index (HFF [4]): 900; EC50 (Human betaherpesvirus 5): 3 nM; Selectivity index (HFF [5]): 158; EC50 (Cowpox virus): 7 nM; EC50 (Vaccinia virus): 3 nM

**Q.** Which Selectivity index (HFF [1]) does the source give for `CCCCCCCCCCCCCCCCOCCCOP(=O)([O-])CO[C@H](CO)Cn1cnc2c(N)ncnc21.[Na+]` here?
**A.** 970

**Q.** What about the EC50 (Murid betaherpesvirus 1) of the same compound?
**A.** 2 nM

**Q.** What about the CC50 (HFF [2]) of the same compound?
**A.** 9700 nM

**Q.** And the Selectivity index (HFF [3])?
**A.** 3233

**Q.** And the Selectivity index (HFF [4])?
**A.** 485

**Q.** And the EC50 (Human betaherpesvirus 5)?
**A.** 3 nM

**Q.** And the Selectivity index (HFF [5])?
**A.** 485

**Q.** For `CCCCCCCCCCCCCCCCCCOCCOP(=O)(O)CO[C@H](CO)Cn1ccc(N)nc1=O`, which EC50 (Murid betaherpesvirus 1) is on record?
**A.** 1 nM

**Q.** And the EC50 (Human betaherpesvirus 5)?
**A.** 0.9 nM

**Q.** What about the EC50 (Cowpox virus) of the same compound?
**A.** 300 nM

**Q.** What about the EC50 (Vaccinia virus) of the same compound?
**A.** 200 nM

**Q.** Which results are given for `Nc1ncnc2c1ncn2C[C@@H](CO)OCP(=O)(O)O`?
**A.** Selectivity index (HFF [1]): >107; EC50 (Murid betaherpesvirus 1): 160 nM; CC50 (HFF [2]): > 289000 nM; Selectivity index (HFF [3]): >352; Selectivity index (HFF [4]): >72; EC50 (Human betaherpesvirus 5): 820 nM; Selectivity index (HFF [5]): >181

**Q.** With `CCCCCCCC/C=C\CCCCCCCCOCCCOP(=O)([O-])CO[C@H](CO)Cn1cnc2c(N)ncnc21.[Na+]` as the compound, how does the Selectivity index (HFF [1]) read?
**A.** 4156

**Q.** And the EC50 (Murid betaherpesvirus 1)?
**A.** 100 nM

**Q.** And the CC50 (HFF [2])?
**A.** 74800 nM

**Q.** And the Selectivity index (HFF [3])?
**A.** 25000

**Q.** And the Selectivity index (HFF [4])?
**A.** 2200

**Q.** What about the EC50 (Human betaherpesvirus 5) of the same compound?
**A.** 3 nM

**Q.** What about the Selectivity index (HFF [5]) of the same compound?
**A.** 750

**Q.** What about the EC50 (Cowpox virus) of the same compound?
**A.** 34 nM

**Q.** What about the EC50 (Vaccinia virus) of the same compound?
**A.** 18 nM

**Q.** With `CCCCCCCCCCCCCCCCCCOCCOP(=O)([O-])CO[C@H](CO)Cn1cnc2c(N)ncnc21.[Na+]` as the compound, how does the Selectivity index (HFF [1]) read?
**A.** 150

**Q.** What about the EC50 (Murid betaherpesvirus 1) of the same compound?
**A.** 3 nM

**Q.** What about the CC50 (HFF [2]) of the same compound?
**A.** 1500 nM

**Q.** What about the Selectivity index (HFF [3]) of the same compound?
**A.** 500

**Q.** And the Selectivity index (HFF [4])?
**A.** 75

**Q.** What about the EC50 (Human betaherpesvirus 5) of the same compound?
**A.** 3 nM

**Q.** What about the Selectivity index (HFF [5]) of the same compound?
**A.** 500

**Q.** What does the source list for `CCCCCCCCCCCCCCCCOCCCOP(=O)(O)CO[C@H](CO)Cn1ccc(N)nc1=O` [BRINCIDOFOVIR]?
**A.** EC50 (Murid betaherpesvirus 1): 0.9 nM; EC50 (Human betaherpesvirus 5): 0.9 nM; EC50 (Cowpox virus): 60 nM; EC50 (Vaccinia virus): 80 nM

**Q.** What does the source list for `Nc1ccn(C[C@@H](CO)OCP(=O)(O)O)c(=O)n1.O.O` [CIDOFOVIR]?
**A.** Selectivity index (HFF [1]): >12.5; EC50 (Murid betaherpesvirus 1): 40 nM; CC50 (HFF [2]): > 317000 nM; Selectivity index (HFF [3]): >264; Selectivity index (HFF [4]): >10.3; EC50 (Human betaherpesvirus 5): 1200 nM; Selectivity index (HFF [5]): >7925; EC50 (Cowpox virus): 30700 nM; EC50 (Vaccinia virus): 25300 nM

Source: ChEMBL document CHEMBL1139008, “Synthesis and antiviral evaluation of alkoxyalkyl derivatives of 9-(S)-(3-hydroxy-2-phosphonomethoxypropyl)adenine against cytomegalovirus and orthopoxviruses” (J Med Chem, 2006)
